# Test results: ChEMBL document CHEMBL3758077, “Discovery of New Acid Ceramidase-Targeted Acyclic 5-Alkynyl and 5-Heteroaryl Uracil Nucleosides” (ACS Med Chem Lett, 2015)
# Active and inactive are the calls of the source. No cut-off for these calls is given here.
# Legend:
# MCF7 [1] = assay: Antiproliferative activity against human MCF7 cells after 72 hrs by MTT assay; format: functional, cell-based; conditions: MCF7, 72 h
# Summary of the method: (§1)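 Cells grown in vitro with test agent; growth inhibition read by MTT assay; IC50 taken as concentration inhibiting tumor cell proliferation by 50%.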
# [2] = Antiproliferative activity against human SW620 cells after 72 hrs by MTT assay; format: functional, cell-based; conditions: SW-620, 72 h; summary of the method: as §1
# HeLa = assay: Antiproliferative activity against human HeLa cells after 72 hrs by MTT assay; format: functional, cell-based; summary of the method: as §1
# BJ = assay: Antiproliferative activity against human BJ cells after 72 hrs by MTT assay; format: cell-based; summary of the method: as §1
# MCF7 [3] = assay: Effect on SK1 expression in human MCF7 cells at IC50 after 24 hrs by western blot analysis; format: functional, cell-based
# MCF7 [4] = assay: Induction of apoptosis in human MCF7 cells assessed as late apoptotic cells at IC50 after 48 hrs by annexinV/propidium iodide staining based fluorescence analysis (reference value: 27.7 %); format: functional
# [5] = molecular target: T1, 17-beta-hydroxysteroid dehydrogenase type 1 (Homo sapiens) (UniProt P14061); assay: Inhibition of 17beta-HSD1 in human MCF7 cells at 5XIC50 after 24 hrs by ELISA; format: cell-based
# T1 sequence (whole entry): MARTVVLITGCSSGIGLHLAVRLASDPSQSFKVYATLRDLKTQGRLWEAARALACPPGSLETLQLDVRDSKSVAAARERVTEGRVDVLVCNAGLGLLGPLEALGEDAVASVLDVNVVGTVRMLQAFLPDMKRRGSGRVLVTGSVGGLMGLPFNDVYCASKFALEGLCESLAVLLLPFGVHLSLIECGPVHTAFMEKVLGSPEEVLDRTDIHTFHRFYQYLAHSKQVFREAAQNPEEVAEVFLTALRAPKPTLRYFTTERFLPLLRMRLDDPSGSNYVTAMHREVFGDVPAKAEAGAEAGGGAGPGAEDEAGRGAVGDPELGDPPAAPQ
# MCF7 [6] = assay: Induction of apoptosis in human MCF7 cells assessed as early apoptotic cells at IC50 after 24 hrs by annexinV/propidium iodide staining based fluorescence analysis (reference value: 8.7 %); format: functional
# MCF7 [7] = assay: Downregulation of ASAH1 expression in human MCF7 cells at IC50 after 24 hrs by western blot analysis; format: functional, cell-based
# [8] = molecular target: T1, 17-beta-hydroxysteroid dehydrogenase type 1 (Homo sapiens); assay: Inhibition of 17beta-HSD1 in human MCF7 cells at IC50 after 24 hrs by ELISA; format: cell-based
# MCF7 [9] = assay: Induction of apoptosis in human MCF7 cells assessed as late apoptotic cells at IC50 after 24 hrs by annexinV/propidium iodide staining based fluorescence analysis (reference value: 7.5 %); format: functional
# MCF7 [10] = assay: Induction of apoptosis in human MCF7 cells assessed as early apoptotic cells at IC50 after 48 hrs by annexinV/propidium iodide staining based fluorescence analysis (reference value: 36.1 %); format: functional
# MCF7 [11] = assay: Induction of apoptosis in human MCF7 cells assessed as necrotic cells at IC50 after 48 hrs by annexinV/propidium iodide staining based fluorescence analysis (reference value: 25.4 %); format: functional
# MCF7 [12] = assay: Induction of apoptosis in human MCF7 cells assessed as necrotic cells at IC50 after 24 hrs by annexinV/propidium iodide staining based fluorescence analysis (reference value: 9.4 %); format: functional
SMILES,IC50 (MCF7 [1]),IC50 [2],IC50 (HeLa),IC50 (BJ),Activity (MCF7 [3]),Activity (MCF7 [4]),inhibition [5],Activity (MCF7 [6]),inhibition (MCF7 [7]),inhibition [8],Activity (MCF7 [9]),Activity (MCF7 [10]),Activity (MCF7 [11]),Activity (MCF7 [12])
CCCCCC#Cc1cn(CCC(COC(C)=O)COC(C)=O)c(=O)n(C(=O)c2ccccc2)c1=O,62.2 µM,40.7 µM,53.7 µM,–,–,–,–,–,–,–,–,–,–,–
CC(=O)OCC(CCn1cc(C#CCCCCl)c(=O)n(C(=O)c2ccccc2)c1=O)COC(C)=O,21 µM,> 100 µM,52.8 µM,–,–,–,–,–,–,–,–,–,–,–
O=c1[nH]c(=O)n(CCC(CO)CO)cc1C#CCc1ccccc1,> 100 µM,72.4 µM,63.8 µM,> 100 µM,–,–,–,–,–,–,–,–,–,–
CC(=O)OCC(CCn1cc(C#Cc2ccc(Br)cc2)c(=O)n(C(=O)c2ccccc2)c1=O)COC(C)=O,28.9 µM,> 100 µM,47.2 µM,37.6 µM,–,–,–,–,–,–,–,–,–,–
O=c1[nH]c(=O)n(CCC(CO)CO)cc1-c1cccs1,6 µM,> 100 µM,7.8 µM,–,inactive,22.9%,Active,32.8%,inactive,Active,33.6%,54.9%,13.1%,26.2%
CC(=O)OCC(CCn1cc(C#CC(C)(C)C)c(=O)n(C(=O)c2ccccc2)c1=O)COC(C)=O,67.1 µM,> 100 µM,71.5 µM,36.9 µM,–,–,–,–,–,–,–,–,–,–
O=c1[nH]c(=O)n(CCC(CO)CO)cc1C#Cc1cc(F)cc(F)c1,63.1 µM,> 100 µM,31.2 µM,> 100 µM,–,–,–,–,–,–,–,–,–,–
CCCCCCCCC#Cc1cn(CCC(CO)CO)c(=O)[nH]c1=O,40.3 µM,> 100 µM,58.9 µM,–,–,–,–,–,–,–,–,–,–,–
O=c1[nH]c(=O)n(CCC(CO)CO)cc1C#CC1CC1,> 100 µM,> 100 µM,> 100 µM,–,–,–,–,–,–,–,–,–,–,–
O=c1[nH]c(=O)n(CCC(CO)CO)cc1-c1ccco1,< 0.01 µM,> 100 µM,> 100 µM,0.5 µM,inactive,18%,inactive,20.4%,inactive,inactive,19.7%,39.3%,28.7%,34%
O=c1[nH]c(=O)n(CCC(CO)CO)cc1C#Cc1ccc(Br)cc1,46 µM,> 100 µM,67.7 µM,> 100 µM,–,–,–,–,–,–,–,–,–,–
CC(=O)OCC(CCn1cc(C#Cc2cc(F)cc(F)c2)c(=O)n(C(=O)c2ccccc2)c1=O)COC(C)=O,28.9 µM,> 100 µM,64.5 µM,46.6 µM,–,–,–,–,–,–,–,–,–,–
CCCCCc1ccc(C#Cc2cn(CCC(COC(C)=O)COC(C)=O)c(=O)n(C(=O)c3ccccc3)c2=O)cc1,0.1 µM,> 100 µM,79.1 µM,17.6 µM,inactive,24.1%,–,41.7%,Active,–,28.3%,28.2%,37.9%,34.6%
O=c1[nH]cc(F)c(=O)[nH]1 [FLUOROURACIL],0.09 µM,0.79 µM,> 100 µM,–,–,–,–,–,–,–,–,–,–,–
CC(C)(C)C#Cc1cn(CCC(CO)CO)c(=O)[nH]c1=O,95.9 µM,> 100 µM,> 100 µM,58.2 µM,–,–,–,–,–,–,–,–,–,–
O=c1[nH]c(=O)n(CCC(CO)CO)cc1C#CCCCCl,35.2 µM,> 100 µM,> 100 µM,–,–,–,–,–,–,–,–,–,–,–
CC(=O)OCC(CCn1cc(C#CC2CC2)c(=O)n(C(=O)c2ccccc2)c1=O)COC(C)=O,0.1 µM,> 100 µM,> 100 µM,0.3 µM,inactive,24.4%,–,10.9%,Active,–,36.6%,20.9%,31.6%,34.1%
CCCCCC#Cc1cn(CCC(CO)CO)c(=O)[nH]c1=O,37.8 µM,> 100 µM,76.3 µM,–,–,–,–,–,–,–,–,–,–,–
CCCCCCCCC#Cc1cn(CCC(COC(C)=O)COC(C)=O)c(=O)n(C(=O)c2ccccc2)c1=O,28.9 µM,65.8 µM,32.4 µM,> 100 µM,–,–,–,–,–,–,–,–,–,–
CC(=O)OCC(CCn1cc(C#CCc2ccccc2)c(=O)n(C(=O)c2ccccc2)c1=O)COC(C)=O,26.8 µM,36.4 µM,29.9 µM,–,–,–,–,–,–,–,–,–,–,–
CCCCCc1ccc(C#Cc2cn(CCC(CO)CO)c(=O)[nH]c2=O)cc1,26.8 µM,> 100 µM,48.2 µM,–,–,–,–,–,–,–,–,–,–,–
